The source made the active and inactive calls. The calls are words filed in the database; no cut-off is given here.
Experiments:
HepG2 [1] = assay: Antiinflammatory activity in human HepG2 cells assessed as inhibition of TNFalpha-induced IkappaBalpha degradation at 2 uM pretreated for 1 hr followed by TNFalpha addition and measured after 30 mins by Western blot analysis; type: functional, cell-based
Summary of the method: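 HepG2 cells grown in DMEM with 10% FBS were exposed to compound for 1 hr and to TNFα (20 ng/mL) for 30 min. Lysates were run on 10% SDS-PAGE and immunoblotted for IκBα with ECL detection. Band grey values were quantified by densitometry. Data are mean ± SEM of three independent experiments.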

[2] = target: T1, Nuclear receptor subfamily 4immunitygroup A member 1 (Homo sapiens, UniProt P22736); assay: Binding affinity to recombinant human N-terminal His-tagged Nur77 LBD (367 to 598 residues) expressed in Escherichia coli BL21(DE3) incubated for 30 secs by fluorescence quenching assay
T1 sequence (P22736 whole entry, the tested form may be a part): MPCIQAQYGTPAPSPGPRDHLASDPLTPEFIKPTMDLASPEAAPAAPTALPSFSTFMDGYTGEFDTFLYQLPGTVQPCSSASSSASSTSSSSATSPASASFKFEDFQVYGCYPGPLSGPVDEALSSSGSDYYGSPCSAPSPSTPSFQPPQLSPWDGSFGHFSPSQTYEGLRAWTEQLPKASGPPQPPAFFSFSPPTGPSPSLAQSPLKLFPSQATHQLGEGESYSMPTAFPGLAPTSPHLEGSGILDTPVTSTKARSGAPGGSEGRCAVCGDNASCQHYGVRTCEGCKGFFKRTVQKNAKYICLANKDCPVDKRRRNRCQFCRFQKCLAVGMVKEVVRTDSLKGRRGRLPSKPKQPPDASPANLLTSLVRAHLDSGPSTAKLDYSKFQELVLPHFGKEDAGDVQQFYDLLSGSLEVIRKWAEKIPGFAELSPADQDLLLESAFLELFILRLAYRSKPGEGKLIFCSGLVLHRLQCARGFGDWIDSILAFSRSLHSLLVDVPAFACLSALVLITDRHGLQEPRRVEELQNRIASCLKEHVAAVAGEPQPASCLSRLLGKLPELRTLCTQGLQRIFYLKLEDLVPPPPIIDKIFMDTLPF

HepG2 [3] = assay: Induction of apoptosis in TNFalpha-treated human HepG2 cells assessed as PARP cleavage at 2 uM incubated for 10 hrs by Western blot analysis; type: cell-based; conditions: hepg2, 10 h
[4] = target: T1, Nuclear receptor subfamily 4immunitygroup A member 1; assay: Binding affinity to Myc-Nur77 (unknown origin) expressed in human HepG2 cells co-transfected with Flag tagged TRAF2 assessed as effect on protein interaction with TRAF2 at 2 uM incubated for 1 hr in presence of TNFalpha by co-immunoprecipitation assay; type: cell-based
Summary of the method: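 HepG2 cells were transfected with Myc-Nur77 and Flag-TRAF2, then treated for 1 hr with compound (2 μM) plus TNFα (20 ng/mL). Lysis buffer was 10 mM Tris pH 7.4, 150 mM NaCl, 1% Triton X-100, 5 mM EDTA and protease inhibitors. Lysate was incubated with 1 μg antibody for 2 hr at 4 °C, pulled down with protein A/G sepharose, washed, and read by Western blot.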

HepG2 [5] = assay: Induction of apoptosis in TNFalpha-treated human HepG2 cells assessed as non-viable apoptotic cells at 2 uM incubated for 10 hrs by FITC Annexin V and propidium iodide staining based flow cytometric analysis (reference value: 6.65%); type: cell-based; conditions: hepg2, 10 h
Summary of the method: (§1)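 HepG2 cells grown in DMEM with 10% FBS were treated for 10 hr with compound (2 μM) plus TNFα (20 ng/mL). Cells were collected in binding buffer, stained with FITC-Annexin V and propidium iodide at room temperature, and analysed by flow cytometry. Quadrants as labelled: UL necrotic, UR viable apoptotic, LR non-viable apoptotic, LL normal.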

[6] = Induction of apoptosis in TNFalpha-treated human HepG2 cells assessed as normal cells at 2 uM incubated for 10 hrs by FITC Annexin V and propidium iodide staining based flow cytometric analysis (reference value: 88.37%); type: cell-based; conditions: read-out: Activity; summary of the method: as §1
HepG2 [7] = assay: Induction of apoptosis in TNFalpha-treated human HepG2 cells assessed as viable apoptotic cells at 2 uM incubated for 10 hrs by FITC Annexin V and propidium iodide staining based flow cytometric analysis (reference value: 3.69%); type: cell-based; conditions: hepg2, 10 h; summary of the method: as §1
[8] = target: T1, Nuclear receptor subfamily 4immunitygroup A member 1; assay: Binding affinity to GFP-Nur77 (unknown origin) expressed in human HepG2 cells cotransfected with mCherry-p62/SQSTM1 assessed as co-localization with p62/SQSTM1 in cytoplasm in presence of TNFalpha by DAPI staining based confocal microscopic analysis; type: cell-based
Summary of the method: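 HepG2 cells were transfected with GFP-Nur77 and mCherry-p62/SQSTM1, then treated with TNFα plus compound. Cells were fixed in paraformaldehyde, with nuclei counterstained by DAPI (1:10000). Nur77–p62 colocalization was imaged by fluorescence or LSM-510 confocal microscopy.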

HepG2 [9] = assay: Induction of apoptosis in TNFalpha-treated human HepG2 cells assessed as necrotic cells at 2 uM incubated for 10 hrs by FITC Annexin V and propidium iodide staining based flow cytometric analysis (reference value: 1.29%); type: cell-based; conditions: hepg2, 10 h; summary of the method: as §1
[10] = Toxicity in zebrafish embryo AB assessed as mortality at 0.5 uM incubated for 24 hrs; parameters: species or system Danio rerio; conditions: in vivo
Summary of the method: (§2)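 Wild-type AB zebrafish embryos (20 per condition), collected within 0.5 h of spawning, were exposed from 2 hpf to 0.5, 1 or 1.25 µM compound in fish water, with 0.1% DMSO as control. Embryos were observed and imaged every 24 h. Mortality was scored at 24 and 72 hpf and malformation rate at 72 hpf.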

[11] = Toxicity in zebrafish embryo AB assessed as induction of malformation at 0.5 to 1.25 uM incubated for 24 to 72 hrs; parameters: species or system Danio rerio; conditions: in vivo; summary of the method: as §2
[12] = Toxicity in zebrafish embryo AB assessed as mortality at 0.5 uM incubated for 72 hrs relative to control; parameters: species or system Danio rerio; conditions: in vivo, read-out: Activity; summary of the method: as §2
[13] = Toxicity in zebrafish embryo AB assessed as mortality at 0.125 uM incubated for 24 hrs relative to control; parameters: species or system Danio rerio; conditions: in vivo, read-out: Activity
[14] = Toxicity in zebrafish embryo AB assessed as mortality at 0.5 uM incubated for 72 hrs; parameters: species or system Danio rerio; conditions: in vivo; summary of the method: as §2
[15] = Toxicity in zebrafish embryo AB assessed as mortality at 0.125 uM incubated for 24 hrs; parameters: species or system Danio rerio; conditions: in vivo

Row | Compound | inhibition (HepG2 [1]) | Kd ([2]; read-out: Kd) [nM] | Kd [2] | other results
1 | CC(=O)C[C@@H]1C=C2[C@@](C)(CC[C@@]3(C)[C@@H]4C[C@](C)(C(=O)O)CC[C@]4(C)CC[C@]23C)c2cc(O)c(O)c(C)c21 | inactive | 3800 | – | –
2 | CCOC1=C(C)C2=CC=C3[C@@](C)(CC[C@@]4(C)[C@@H]5C[C@](C)(C(=O)OC)CC[C@]5(C)CC[C@]34C)C2=CC1=O | inactive | 4130 | – | –
3 | CC1=C(O)C(=O)C=C2C1=CC=C1[C@@]2(C)CC[C@@]2(C)[C@@H]3C[C@](C)(C(=O)F)CC[C@]3(C)CC[C@]12C | Active | 720 | – | –
4 | CCOC(=O)[C@]1(C)CC[C@]2(C)CC[C@]3(C)C4=CC=C5C(=CC(=O)C(O)=C5C)[C@]4(C)CC[C@@]3(C)[C@@H]2C1 | Active | 220 | – | –
5 | COc1cc2c(c(C)c1O)CC=C1[C@@]2(C)CC[C@@]2(C)[C@@H]3C[C@](C)(C(=O)O)CC[C@]3(C)CC[C@]12C | inactive | – | Not Active | –
6 | CCNC(=O)[C@]1(C)CC[C@]2(C)CC[C@]3(C)C4=CC=C5C(=CC(=O)C(O)=C5C)[C@]4(C)CC[C@@]3(C)[C@@H]2C1 | Active | 830 | – | Activity (HepG2 [3]): Toxic; Activity [4]: Active; Activity (HepG2 [5]): 24%; viability at 10 h, 2 µM [6]: 53.7%; Activity (HepG2 [7]): 18.35%; Activity [8]: Active; Activity (HepG2 [9]): 3.92%
7 | CC1=C(O)C(=O)C=C2C1=CC=C1[C@@]2(C)CC[C@@]2(C)[C@@H]3C[C@](C)(C(=O)OC(C)C)CC[C@]3(C)CC[C@]12C | Active | 520 | – | –
8 | COC(=O)[C@]1(C)CC[C@]2(C)CC[C@]3(C)C4=CCc5c(cc(OC)c(O)c5C)[C@]4(C)CC[C@@]3(C)[C@@H]2C1 | inactive | – | Not Active | –
9 | COc1cc2c(c(C)c1OC)CC=C1[C@@]2(C)CC[C@@]2(C)[C@@H]3C[C@](C)(C(=O)O)CC[C@]3(C)CC[C@]12C | inactive | – | Not Active | –
10 | COC(=O)[C@]1(C)CC[C@]2(C)CC[C@]3(C)C4=CC=C5C(=CC(=O)C(OC)=C5C)[C@]4(C)CC[C@@]3(C)[C@@H]2C1 | inactive | 2940 | – | –
11 | COP(=O)(OC)[C@@H]1C=C2[C@@](C)(CC[C@@]3(C)[C@@H]4C[C@](C)(C(=O)O)CC[C@]4(C)CC[C@]23C)c2cc(O)c(O)c(C)c21 | inactive | – | Not Active | –
12 | COc1c(O)cc2c(c1C)CC=C1[C@@]2(C)CC[C@@]2(C)[C@@H]3C[C@](C)(C(=O)O)CC[C@]3(C)CC[C@]12C | inactive | – | Not Active | –
13 | COC(=O)[C@]1(C)CC[C@]2(C)CC[C@]3(C)C4=CCc5c(cc(OC)c(OC)c5C)[C@]4(C)CC[C@@]3(C)[C@@H]2C1 | inactive | – | Not Active | –
14 | COC(=O)[C@]1(C)CC[C@]2(C)CC[C@]3(C)C4=CC=C5C(=CC(=O)C(O)=C5C)[C@]4(C)CC[C@@]3(C)[C@@H]2C1 [PRISTIMERIN] | Active | 960 | – | –
15 | Cc1c(O)c(O)cc2c1C(=O)C=C1[C@@]2(C)CC[C@@]2(C)[C@@H]3C[C@](C)(C(=O)O)CC[C@]3(C)CC[C@]12C | inactive | 2690 | – | –
16 | Cc1c(O)c(O)cc2c1[C@H](CN)C=C1[C@@]2(C)CC[C@@]2(C)[C@@H]3C[C@](C)(C(=O)O)CC[C@]3(C)CC[C@]12C | inactive | – | Not Active | –
17 | CC1=C(O)C(=O)C=C2C1=CC=C1[C@@]2(C)CC[C@@]2(C)[C@@H]3C[C@](C)(C(=O)O)CC[C@]3(C)CC[C@]12C [CELASTROL] | Active | – | – | Activity (HepG2 [3]): Toxic; Activity [4]: Active; Activity (HepG2 [5]): 24.98%; viability at 10 h, 2 µM [6]: 62.9%; Activity [10]: Toxic; Activity [11]: Toxic; mortality at 72 h, 0.5 µM [12]: 100%; Activity (HepG2 [7]): 10.34%; mortality at 24 h, 0.125 µM [13]: 90%; Activity [8]: Active; Activity (HepG2 [9]): 1.75%
18 | Cc1c(O)c(O)cc2c1CC=C1[C@@]2(C)CC[C@@]2(C)[C@@H]3C[C@](C)(C(=O)O)CC[C@]3(C)CC[C@]12C [DIHYDROCELASTROL] | Active | 870 | – | Activity (HepG2 [3]): Non-Toxic; Activity [14]: Toxic; Activity [4]: Active; Activity (HepG2 [5]): 11.09%; Activity [15]: Toxic; viability at 10 h, 2 µM [6]: 85%; Activity [10]: Toxic; Activity [11]: Toxic; Activity (HepG2 [7]): 3.12%; Activity [8]: Active; Activity (HepG2 [9]): 0.79%
19 | COC(=O)[C@]1(C)CC[C@]2(C)CC[C@]3(C)C4=CCc5c(cc(O)c(OC)c5C)[C@]4(C)CC[C@@]3(C)[C@@H]2C1 | – | – | Not Active | –
20 | Cc1c(O)c(O)cc2c1[C@H](c1cc[nH]c1)C=C1[C@@]2(C)CC[C@@]2(C)[C@@H]3C[C@](C)(C(=O)O)CC[C@]3(C)CC[C@]12C | inactive | – | Not Active | –
21 | COC(=O)[C@]1(C)CC[C@]2(C)CC[C@]3(C)C4=CC=C5C(=CC(=O)C(OCC(F)F)=C5C)[C@]4(C)CC[C@@]3(C)[C@@H]2C1 | inactive | 3300 | – | –
22 | CNC(=O)[C@]1(C)CC[C@]2(C)CC[C@]3(C)C4=CC=C5C(=CC(=O)C(O)=C5C)[C@]4(C)CC[C@@]3(C)[C@@H]2C1 | Active | 800 | – | –
23 | Cc1c(O)c(O)cc2c1[C@H](C)C=C1[C@@]2(C)CC[C@@]2(C)[C@@H]3C[C@](C)(C(=O)O)CC[C@]3(C)CC[C@]12C | inactive | – | Not Active | –
24 | CCCNC(=O)[C@]1(C)CC[C@]2(C)CC[C@]3(C)C4=CC=C5C(=CC(=O)C(O)=C5C)[C@]4(C)CC[C@@]3(C)[C@@H]2C1 | Active | 270 | – | –
25 | Cc1c(O)c(O)cc2c1[C@H](C[N+](=O)[O-])C=C1[C@@]2(C)CC[C@@]2(C)[C@@H]3C[C@](C)(C(=O)O)CC[C@]3(C)CC[C@]12C | inactive | 5560 | – | –

From ChEMBL document CHEMBL4393721 (Eur J Med Chem, 2019)
